Measurements taken from paper PMC10769797 (The Oncologist, 2023).

How the values were obtained:
[1] = Plasma pharmacokinetics, noncompartmental analysis; type: in vivo, human
Summary of the method: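 Oral dosing QD (part A1) or TIW (part A2). Intensive plasma samples were taken after the dose on cycle 1 days 1 and 15, for up to 24 h (A1) or 48 h (A2). Cmax, Tmax, AUC(0-Inf) and terminal half-life came from plasma concentrations by standard noncompartmental analysis, with descriptive statistics.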

[2] = test system: patients with advanced solid tumors; experiment: Phase I dose-escalation safety: adverse events; type: in vivo, human
CDK7 = CDK7 (Homo sapiens, UniProt P50613); experiment: CDK7-target occupancy assay; type: in vivo
Summary of the method: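 Skin biopsies were taken at baseline (≤14 days pre-dose) and 6–8 h postdose on days 1 and 15; PBMCs predose day 1 and 8 h postdose days 1 and 15. Lysates were labelled with a biotinylated probe. Anti-cyclin H captured CDK7/cyclin H on MSD plates. Unbound CDK7 was read with SULFO-TAG streptavidin, total with anti-CDK7 mAb. Skin occupancy was baseline-normalised unbound/total; PBMC occupancy was unbound versus day-1 predose.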

Sequence of CDK7 (P50613 2-346 limits assumed): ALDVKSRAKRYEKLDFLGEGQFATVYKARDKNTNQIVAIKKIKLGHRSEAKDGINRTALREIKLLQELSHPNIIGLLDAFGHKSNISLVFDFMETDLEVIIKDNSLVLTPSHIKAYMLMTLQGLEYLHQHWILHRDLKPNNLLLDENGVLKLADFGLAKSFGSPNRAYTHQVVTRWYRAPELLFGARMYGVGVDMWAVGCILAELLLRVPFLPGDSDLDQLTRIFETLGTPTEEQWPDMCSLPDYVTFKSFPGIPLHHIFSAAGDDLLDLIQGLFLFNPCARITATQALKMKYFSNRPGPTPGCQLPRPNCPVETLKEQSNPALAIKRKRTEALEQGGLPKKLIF
Sequence of CDK7 (P51946 whole entry partner): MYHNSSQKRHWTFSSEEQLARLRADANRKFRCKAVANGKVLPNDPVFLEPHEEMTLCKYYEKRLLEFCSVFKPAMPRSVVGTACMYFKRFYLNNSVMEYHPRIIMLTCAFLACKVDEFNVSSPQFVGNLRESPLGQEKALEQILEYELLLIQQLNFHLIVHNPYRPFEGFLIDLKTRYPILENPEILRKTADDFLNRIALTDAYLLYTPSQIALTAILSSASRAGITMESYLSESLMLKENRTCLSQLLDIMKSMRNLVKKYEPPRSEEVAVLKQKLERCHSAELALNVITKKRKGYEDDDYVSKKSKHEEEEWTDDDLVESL
Sequence of CDK7 (P51948 whole entry partner): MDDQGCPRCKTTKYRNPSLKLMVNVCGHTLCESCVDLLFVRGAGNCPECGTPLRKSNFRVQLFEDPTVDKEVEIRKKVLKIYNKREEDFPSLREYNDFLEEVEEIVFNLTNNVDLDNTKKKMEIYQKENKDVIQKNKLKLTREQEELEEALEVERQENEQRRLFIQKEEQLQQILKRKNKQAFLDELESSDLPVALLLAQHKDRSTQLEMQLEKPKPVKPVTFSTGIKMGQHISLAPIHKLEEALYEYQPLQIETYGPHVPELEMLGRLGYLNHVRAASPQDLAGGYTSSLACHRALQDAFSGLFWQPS

Cc1cc(NC2CCN(C(=O)OC3CCN(C(=O)/C=C/CN(C)C)C3)CC2)n2ncc(C(C)C)c2n1 (stereo not shown) [LY3405105]
3 (7) n (%): TRAE: Platelet count decrease ([2]; QD (N = 43), ≥Grade 3)
Seven: Patients with dose-limiting toxicities ([2]; all 54 enrolled patients, all DLTs in part A1 (QD))
8 (19) n (%): TRAE: Fatigue ([2]; QD (N = 43), Any grade) | TRAE: Vomiting ([2]; QD (N = 43), Any grade)
15 to 19 h: Geometric mean terminal elimination half-life ([1]; oral dosing, assessed in the TIW group)
29 (67) n (%): Patients with ≥1 TRAE ([2]; QD (N = 43), Any grade)
2 (4) n (%): SAE related to study treatment: Diarrhea ([2]; Total (N = 54), Any grade) | SAE related to study treatment: Diarrhea ([2]; Total (N = 54), ≥Grade 3) | TRAE: Anemia ([2]; Total (N = 54), ≥Grade 3) | TRAE: Diarrhea ([2]; Total (N = 54), ≥Grade 3)
6 (11) n (%): TRAE: Abdominal pain ([2]; Total (N = 54), Any grade) | TRAE: Anemia ([2]; Total (N = 54), Any grade) | TRAE: Asthenia ([2]; Total (N = 54), Any grade) | TRAE: Platelet count decrease ([2]; Total (N = 54), Any grade) | Patients with ≥1 SAE related to study treatment ([2]; Total (N = 54), ≥Grade 3)
4 (36) n (%): TRAE: Asthenia ([2]; TIW (N = 11), Any grade)
6 (55) n (%): Patients with ≥1 TRAE ([2]; TIW (N = 11), Any grade)
10 (23) n (%): Patients with ≥1 TRAE ([2]; QD (N = 43), ≥Grade 3)
up to 90%: CDK7-target occupancy observed (CDK7; highest observed in the trial)
no DLT was observed: Dose-limiting toxicity ([2]; part A1, 20 mg QD) | Dose-limiting toxicity ([2]; part A1, 1, 2, 4, 8, 15, or 30 mg QD) | Dose-limiting toxicity ([2]; part A2 (TIW), 2 mg, 4 mg, or 8 mg)
1 (9) n (%): TRAE: Anemia ([2]; TIW (N = 11), Any grade) | TRAE: Nausea ([2]; TIW (N = 11), Any grade)
2 (5) n (%): SAE related to study treatment: Diarrhea ([2]; QD (N = 43), Any grade) | TRAE: Asthenia ([2]; QD (N = 43), Any grade) | SAE related to study treatment: Diarrhea ([2]; QD (N = 43), ≥Grade 3) | TRAE: Anemia ([2]; QD (N = 43), ≥Grade 3) | TRAE: Diarrhea ([2]; QD (N = 43), ≥Grade 3)
exposures increased with dose: Dose dependence of plasma exposure ([1]; 1 to 45 mg QD day 1, 1 to 35 mg QD day 15, 2 to 8 mg TIW day 1 and day 15)
> 75%: CDK7 target occupancy (CDK7; ≥15 mg once daily)
64.8%: Patients reporting at least one treatment-related adverse event (TRAE) ([2]; all patients (N = 54))
9 (21) n (%): TRAE: Nausea ([2]; QD (N = 43), Any grade)
8 (15) n (%): TRAE: Fatigue ([2]; Total (N = 54), Any grade) | TRAE: Vomiting ([2]; Total (N = 54), Any grade)
20 mg: Maximum tolerated dose (MTD) ([2]; QD, oral monotherapy, patients) | Recommended phase II dose (RP2D) ([2]; QD, oral monotherapy, patients)
10 (19) n (%): TRAE: Nausea ([2]; Total (N = 54), Any grade) | Patients with ≥1 TRAE ([2]; Total (N = 54), ≥Grade 3)
1 (2) n (%): SAE related to study treatment: Abdominal pain ([2]; QD (N = 43), Any grade) | SAE related to study treatment: Acute kidney injury ([2]; QD (N = 43), Any grade) | SAE related to study treatment: Alanine aminotransferase increase ([2]; QD (N = 43), Any grade) | SAE related to study treatment: Dyspnea ([2]; QD (N = 43), Any grade) | SAE related to study treatment: Hypotension ([2]; QD (N = 43), Any grade) | SAE related to study treatment: Mucosal inflammation ([2]; QD (N = 43), Any grade) | SAE related to study treatment: Nausea ([2]; QD (N = 43), Any grade) | SAE related to study treatment: Ophthalmic herpes zoster ([2]; QD (N = 43), Any grade) | SAE related to study treatment: Platelet count decrease ([2]; QD (N = 43), Any grade) | SAE related to study treatment: Acute kidney injury ([2]; QD (N = 43), ≥Grade 3) | SAE related to study treatment: Alanine aminotransferase increase ([2]; QD (N = 43), ≥Grade 3) | SAE related to study treatment: Dyspnea ([2]; QD (N = 43), ≥Grade 3) | SAE related to study treatment: Mucosal inflammation ([2]; QD (N = 43), ≥Grade 3) | SAE related to study treatment: Nausea ([2]; QD (N = 43), ≥Grade 3) | SAE related to study treatment: Ophthalmic herpes zoster ([2]; QD (N = 43), ≥Grade 3) | SAE related to study treatment: Platelet count decrease ([2]; QD (N = 43), ≥Grade 3) | TRAE: Fatigue ([2]; QD (N = 43), ≥Grade 3) | TRAE: Nausea ([2]; QD (N = 43), ≥Grade 3) | SAE related to study treatment: Abdominal pain ([2]; Total (N = 54), Any grade) | SAE related to study treatment: Acute kidney injury ([2]; Total (N = 54), Any grade) | SAE related to study treatment: Alanine aminotransferase increase ([2]; Total (N = 54), Any grade) | SAE related to study treatment: Dyspnea ([2]; Total (N = 54), Any grade) | SAE related to study treatment: Hypotension ([2]; Total (N = 54), Any grade) | SAE related to study treatment: Mucosal inflammation ([2]; Total (N = 54), Any grade) | SAE related to study treatment: Nausea ([2]; Total (N = 54), Any grade) | SAE related to study treatment: Ophthalmic herpes zoster ([2]; Total (N = 54), Any grade) | SAE related to study treatment: Platelet count decrease ([2]; Total (N = 54), Any grade) | SAE related to study treatment: Acute kidney injury ([2]; Total (N = 54), ≥Grade 3) | SAE related to study treatment: Alanine aminotransferase increase ([2]; Total (N = 54), ≥Grade 3) | SAE related to study treatment: Dyspnea ([2]; Total (N = 54), ≥Grade 3) | SAE related to study treatment: Mucosal inflammation ([2]; Total (N = 54), ≥Grade 3) | SAE related to study treatment: Nausea ([2]; Total (N = 54), ≥Grade 3) | SAE related to study treatment: Ophthalmic herpes zoster ([2]; Total (N = 54), ≥Grade 3) | SAE related to study treatment: Platelet count decrease ([2]; Total (N = 54), ≥Grade 3) | TRAE: Fatigue ([2]; Total (N = 54), ≥Grade 3) | TRAE: Nausea ([2]; Total (N = 54), ≥Grade 3)
approximately 500 ng h/mL: Steady-state AUC above which maximum skin target occupancy occurred (CDK7; part A1, skin, day 15, corresponds to doses at 15 mg QD)
0 n (%): SAE related to study treatment: Abdominal pain ([2]; QD (N = 43), ≥Grade 3) | SAE related to study treatment: Hypotension ([2]; QD (N = 43), ≥Grade 3) | TRAE: Abdominal pain ([2]; QD (N = 43), ≥Grade 3) | TRAE: Asthenia ([2]; QD (N = 43), ≥Grade 3) | TRAE: Vomiting ([2]; QD (N = 43), ≥Grade 3) | Patients with ≥1 SAE related to study treatment ([2]; TIW (N = 11), Any grade) | SAE related to study treatment: Abdominal pain ([2]; TIW (N = 11), Any grade) | SAE related to study treatment: Acute kidney injury ([2]; TIW (N = 11), Any grade) | SAE related to study treatment: Alanine aminotransferase increase ([2]; TIW (N = 11), Any grade) | SAE related to study treatment: Diarrhea ([2]; TIW (N = 11), Any grade) | SAE related to study treatment: Dyspnea ([2]; TIW (N = 11), Any grade) | SAE related to study treatment: Hypotension ([2]; TIW (N = 11), Any grade) | SAE related to study treatment: Mucosal inflammation ([2]; TIW (N = 11), Any grade) | SAE related to study treatment: Nausea ([2]; TIW (N = 11), Any grade) | SAE related to study treatment: Ophthalmic herpes zoster ([2]; TIW (N = 11), Any grade) | SAE related to study treatment: Platelet count decrease ([2]; TIW (N = 11), Any grade) | TRAE: Abdominal pain ([2]; TIW (N = 11), Any grade) | TRAE: Diarrhea ([2]; TIW (N = 11), Any grade) | TRAE: Fatigue ([2]; TIW (N = 11), Any grade) | TRAE: Platelet count decrease ([2]; TIW (N = 11), Any grade) | TRAE: Vomiting ([2]; TIW (N = 11), Any grade) | Patients with ≥1 SAE related to study treatment ([2]; TIW (N = 11), ≥Grade 3) | Patients with ≥1 TRAE ([2]; TIW (N = 11), ≥Grade 3) | SAE related to study treatment: Abdominal pain ([2]; TIW (N = 11), ≥Grade 3) | SAE related to study treatment: Acute kidney injury ([2]; TIW (N = 11), ≥Grade 3) | SAE related to study treatment: Alanine aminotransferase increase ([2]; TIW (N = 11), ≥Grade 3) | SAE related to study treatment: Diarrhea ([2]; TIW (N = 11), ≥Grade 3) | SAE related to study treatment: Dyspnea ([2]; TIW (N = 11), ≥Grade 3) | SAE related to study treatment: Hypotension ([2]; TIW (N = 11), ≥Grade 3) | SAE related to study treatment: Mucosal inflammation ([2]; TIW (N = 11), ≥Grade 3) | SAE related to study treatment: Nausea ([2]; TIW (N = 11), ≥Grade 3) | SAE related to study treatment: Ophthalmic herpes zoster ([2]; TIW (N = 11), ≥Grade 3) | SAE related to study treatment: Platelet count decrease ([2]; TIW (N = 11), ≥Grade 3) | TRAE: Abdominal pain ([2]; TIW (N = 11), ≥Grade 3) | TRAE: Anemia ([2]; TIW (N = 11), ≥Grade 3) | TRAE: Asthenia ([2]; TIW (N = 11), ≥Grade 3) | TRAE: Diarrhea ([2]; TIW (N = 11), ≥Grade 3) | TRAE: Fatigue ([2]; TIW (N = 11), ≥Grade 3) | TRAE: Nausea ([2]; TIW (N = 11), ≥Grade 3) | TRAE: Platelet count decrease ([2]; TIW (N = 11), ≥Grade 3) | TRAE: Vomiting ([2]; TIW (N = 11), ≥Grade 3) | SAE related to study treatment: Abdominal pain ([2]; Total (N = 54), ≥Grade 3) | SAE related to study treatment: Hypotension ([2]; Total (N = 54), ≥Grade 3) | TRAE: Abdominal pain ([2]; Total (N = 54), ≥Grade 3) | TRAE: Asthenia ([2]; Total (N = 54), ≥Grade 3) | TRAE: Vomiting ([2]; Total (N = 54), ≥Grade 3)
1 to 2 h: Median time to maximum concentration ([1]; oral dosing, patients)
18 (33) n (%): TRAE: Diarrhea ([2]; Total (N = 54), Any grade)
approximately 1000 ng h/mL: Start of the steady-state AUC range where DLTs were observed ([2]; part A1, corresponds to doses of 30 to 45 mg QD)
35 (65) n (%): Patients with ≥1 TRAE ([2]; Total (N = 54), Any grade)
7 (13) n (%): Patients with ≥1 SAE related to study treatment ([2]; Total (N = 54), Any grade)
6 (14) n (%): TRAE: Abdominal pain ([2]; QD (N = 43), Any grade) | TRAE: Platelet count decrease ([2]; QD (N = 43), Any grade) | Patients with ≥1 SAE related to study treatment ([2]; QD (N = 43), ≥Grade 3)
3 (6) n (%): TRAE: Platelet count decrease ([2]; Total (N = 54), ≥Grade 3)
≥ 15 mg: Dose at which near maximal CDK7-target occupancy was achieved (CDK7; QD, steady state on day 15)
18 (42) n (%): TRAE: Diarrhea ([2]; QD (N = 43), Any grade)
5 (12) n (%): TRAE: Anemia ([2]; QD (N = 43), Any grade)
7 (16) n (%): Patients with ≥1 SAE related to study treatment ([2]; QD (N = 43), Any grade)
75%: CDK7-target occupancy (near maximal) (CDK7; skin and peripheral blood, day 15, ≥15 mg QD)
